Compound activity from PubChem.
Shown are actives, neighbours in structure and some others; about 2.3% of the full set was active somewhere.
Pemphigus Ab inh: human desmoglein-3 autoantibody binding inhibition. P32926. DSG3-coupled beads, scFv-anti-DSG3-GFP binding, flow cytometry; hits give low values. binding (percent of control), % at 10 µM. 310,000 tested, 0.48% active;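 active = binding more than 3 SD below its plate's average and above zero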;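 also: hits lower antibody fragment binding to DSG3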
CHT allo act: allosteric activators of human choline transporter CHT; Q9GZV3; CHT-expressing cells, membrane potential dye, choline EC20; hits give high values; LV-AA mutant CHT in HEK293 cells; B-score at 10 µM; 310,000 tested, 0.49% active;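 active = initial fluorescence not abnormally high and integrated response B-score, plate-corrected, over 3 SD above library mean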
CHT block: inhibitors of human choline transporter CHT. CHT-expressing cells, membrane potential dye, choline response; hits give low values. B-score at 10 µM. 310,000 tested, 0.86% active;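 active = B-score over 3 SD under the library average, and starting fluorescence ratio not unusually high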;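 also: choline stimulus applied at its EC90 after an EC20 pre-addition; B-score computed on integrated fluorescence ratio after choline addition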
GPR7 antag: blocks human GPR7 receptor signaling | P48145 | inhibition, % at 4.4 µM | AID 1861 | GPR7-expressing cells, fluorescence antagonist assay | 290,000 tested, 1.1% active; in the data active = inhibition above about 16%, passing the limit was not always enough;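 also: cells stimulated with the agonist NPW; 0% = agonist with vehicle and 100% = vehicle without agonist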
Target sequence (P48145 whole entry, looked up): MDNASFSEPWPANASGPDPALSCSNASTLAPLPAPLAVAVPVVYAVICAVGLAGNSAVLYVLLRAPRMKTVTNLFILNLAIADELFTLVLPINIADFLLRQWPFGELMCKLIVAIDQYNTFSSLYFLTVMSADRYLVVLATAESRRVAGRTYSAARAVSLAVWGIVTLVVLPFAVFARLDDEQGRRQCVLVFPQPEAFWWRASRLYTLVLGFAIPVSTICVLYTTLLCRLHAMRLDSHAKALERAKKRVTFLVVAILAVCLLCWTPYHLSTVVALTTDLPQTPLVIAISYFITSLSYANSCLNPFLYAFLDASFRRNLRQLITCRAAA
T cell modulator: T cell immune modulation candidate. response (vesicle binding), % at 7 µM. 330,000 tested, 0.068% active. 2C CD8+ T cell-vesicle binding, flow cytometry; hits give low values;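 active = response, share of CD8 T cells binding vesicles, and their 90th percentile fluorescence all below set limits, cut at about 80% in these data, passing the limit was not always enough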;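 also: values below 100% mean blocked vesicle binding to the CD8+ T cells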
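Also added: QL9-peptide-loaded Drosophila micro-vesicles bearing Ld, ICAM-1 and B7-1; Test system: purified 2C TCR transgenic mouse naive CD8+ T cells; Measured by: cytometric PE anti-B7-1 and Alexa647 anti-CD8 signals after 1% paraformaldehyde fixation; Timing: binding step 1.5 h, 37 °C, antibody labelling 20 min, ice.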
pCIP destab: p/CIP protein destabilization. F442A p/CIP-EGFP cells, EGFP fluorescence, 16 h. Q05BA5. 290,000 tested, 0.01% active. AID 1984. decrease of EGFP signal, % at 10 µM;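 active = EGFP signal decrease of at least 30% at 10 µM or well 3 SD below plate mean, unless failing retest; inactive = the rest, including hits failing retest or dose response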
CHT activ conf: human CHT activation, confirmatory screen | shares compounds with CHT allo act | CHT-expressing cells, membrane potential dye fluorescence (FDSS); % of choline EC20–EC90 response window; HEK293 expressing CHT LV-AA mutant; choline added at its EC20 | activation, % at 10 µM | 2,500 tested, 91% active | AID 504833;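 active = primary screen active, with duplicate mean activation above negative control mean plus 3 SD, cut at about 11% in these data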
HEK293 MP dye: activity in parental HEK293 cells lacking CHT. shares compounds with CHT allo act. membrane potential dye fluorescence (FDSS); measured after EC20 choline addition. ratio readout change at 10 µM, hits read low. 2,500 tested, 62% active;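 active = duplicate-averaged ratio beyond 3 SD from buffer wells, up or down, though filed actives are nearly all decreases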
Active calls of the source: *; i = inactive; ? = inconclusive; nt = not tested or not shown; ! = a repeat was not active.

SMILES | Pemphigus Ab inh | CHT allo act | CHT block | GPR7 antag | T cell modulator | pCIP destab | CHT activ conf | HEK293 MP dye
CCOc1ccc(N/N=C(/C#N)C(N)=O)cc1 | 88 | i | i | 5 | 374 | 6 | nt | nt
CCOc1ccc(CCNC(=O)Cc2ccc(NC(=O)C3=C(C)OCCS3)cc2)cc1 | 104 | i | i | 19 | i | -4 | nt | nt
CC(=O)c1ccc(S(=O)(=O)N2CCN(C(=O)CCC3CCCC3)CC2)cc1 | 81 | nt | nt | nt | nt | nt | nt | nt
CN1CCN(c2nc(-c3cccnc3)nc3ccccc23)CC1 | 79 | 7.3* | i | -7 | 549 | -14 | 42* | -88*
COc1ccccc1OCC(=O)Nc1ccc2c(c1)n(C)c(=O)n2C | 112 | 6.6* | i | -14 | 164 | 16 | 63* | -53*
C#CCOCCOCCOCCNc1nc(N2CCN(C(=O)[C@H](CCCCN)n3cc([C@@H](N)CC(C)C)nn3)CC2)nc(N2CCN(C(=O)[C@H](CCCCN)n3cc([C@@H](N)CC(C)C)nn3)CC2)n1 | 111 | i | i | -6 | 542 | -1 | 56* | -39*
COc1ccc(NC(=O)CNc2ccc(OC)c(S(=O)(=O)N3CCOCC3)c2)cc1 | 100 | nt | nt | nt | nt | nt | nt | nt
Cc1sc2nc3ccc(N4CCCC4)nn3c(=O)c2c1C | 95 | i | i | -6 | 513 | -21 | 38* | -38*
O=S1(=O)CCN(CCc2ccccc2)CC1 | 101 | nt | nt | nt | nt | nt | nt | nt
O=C(NCCCn1ccnc1)c1cc(-c2ccc(Cl)cc2)nc2ccccc12 | 99 | i | i | 1 | 162 | 4 | nt | nt
Cc1ccc(CNC(=O)C(=O)NCCC2CCCCN2S(=O)(=O)c2ccccc2)cc1 (centres undefined) | 106 | 8.5* | i | nt | 224 | nt | 10 | i
O=C(c1ccco1)N1CCN(c2ccnc3cc(Cl)ccc23)CC1 | 106 | i | i | -7 | 212 | -10 | 20* | -68*
Cc1cccn2c(=O)c(/C=C(\C#N)C(=O)NC3CCS(=O)(=O)C3)c(Oc3ccccc3Cl)nc12 (centres undefined) | 101 | i | i | 7 | 212 | -3 | 8 | -47*
COc1ccc(C(=O)N=c2sc3ccccc3n2C)cc1OC | 101 | i | i | 0 | 499 | 11 | nt | nt
CCN(c1ccccc1)S(=O)(=O)c1cc(C(=O)NCC(c2ccc(OC)cc2)N(C)C)ccc1C (centres undefined) | 106 | nt | nt | nt | nt | nt | nt | nt
CCCN(C(=O)CSc1nnc(-c2ccncc2)n1CCC)c1c(N)n(Cc2ccccc2)c(=O)[nH]c1=O | 106 | nt | nt | nt | nt | nt | nt | nt
Cc1cc(=O)n2[nH]c(-c3ccc(F)cc3)cc2n1 | 101 | i | i | 4 | 272 | 1 | 42* | -31*
COCCCNC(=O)C[C@H]1C[C@H](C(=O)N2CCOCC2)[C@@]2(C)c3[nH]c4cc(CCC(=O)N(C)C)ccc4c3CCN2C1=O | 101 | nt | nt | nt | nt | nt | nt | nt
Nn1c(SCC(=O)N2CCCC2)nnc1-c1cccs1 | 100 | nt | nt | nt | nt | nt | nt | nt
COC(=O)c1ccc2nc(C)cc(Nc3ccccc3C)c2c1 | 102 | 6.6* | i | -10 | 0 | -8 | 44* | -44*
CCn1cc(C(=O)OC)c(=O)c2ccc(C)nc21 | 106 | 12* | i | 2 | 320 | -6 | 79* | -75*
CSCCC(NC(=O)c1ccccc1Br)C(=O)N1CCN(C/C=C/c2ccccc2)CC1 (centres undefined) | 104 | nt | nt | nt | nt | nt | nt | nt
Cn1c(/N=C(\N)c2ccccc2)nc2ccccc21 | 101 | nt | nt | nt | nt | nt | nt | nt
CCN1CCc2c(sc(NC(=O)c3ccc(S(=O)(=O)N4CCOCC4)cc3)c2C(N)=O)C1 | 104 | 7.8* | i | -4 | 615 | -6 | 38* | -41*
CC(Oc1ccccc1)C(=O)N(CCC1=CCCCC1)c1c(N)n(Cc2ccccc2)c(=O)[nH]c1=O (centres undefined) | ? | i | i | 21 | 172 | 12 | 11* | i
SMILES | Pemphigus Ab inh | CHT allo act | CHT block | GPR7 antag | T cell modulator | pCIP destab | CHT activ conf | HEK293 MP dye
O=C(COC(=O)c1cc[n+]([O-])cc1)Nc1ccc([N+](=O)[O-])cc1Cl | 103 | 12* | i | 2 | 721 | 5 | 62* | -79*
CCC1CCCCN1CCNS(=O)(=O)c1ccc2c(c1)oc(=O)n2C (centres undefined) | 105 | i | i | -1 | 259 | -11 | 35* | -25*
CC1(C)Cc2cccc(OCC(=O)Nc3ccccc3N3CCOCC3)c2O1 | 99 | i | i | -10 | 212 | 2 | nt | nt
CC[n+]1cc(-c2ccccc2)nc(N2CCOCC2)n1 | 104 | i | i | -2 | 218 | 6 | 41* | -39*
Cc1ccc[n+](CC(=O)Nc2ccc([N+](=O)[O-])cc2Cl)c1 | nt | i | i | -11 | 308 | -10 | nt | nt
O=C(COC(=O)c1cc[n+]([O-])cc1)Nc1ccc(Cl)cc1Cl | nt | nt | nt | nt | 185 | nt | nt | nt
O=C(COC(=O)/C=C/c1cccc(F)c1)NC1CCCCC1 | 108 | nt | nt | nt | nt | nt | nt | nt
NC(=O)c1ccccc1NC(=S)NC(=O)CCc1ccccc1 | 101 | i | i | 8 | 217 | 8 | 9 | i
Cc1cccc2nc(CSC(=N)N)c(Br)n12 | 94 | i | i | -4 | 227 | 3 | 28* | -38*
Cn1nnc2c[n+](CC(=O)c3ccc4ccccc4c3)cc(Br)c21 | 108 | 10* | i | -10 | 260 | -2 | 58* | -94*
O=C(NCCc1ccccc1)c1cc([N+](=O)[O-])ccc1N1CCOCC1 | 91 | nt | nt | nt | 320 | nt | nt | nt
COc1ccc(C(=O)N/C(=C\c2ccc(Cl)cc2)C(=O)NCc2ccncc2)cc1 | 102 | nt | nt | nt | nt | nt | nt | nt
Cn1c(=NC(=O)C2=NNC(=O)CC2)sc2ccccc21 | 115 | 6.9* | i | -13 | 170 | -1 | 54* | -32*
CCN(CC)C(=O)C1=C(C)N(Cc2ccc(OC)cc2)C(=O)C(CC(=O)NCC2CCCCC2)C1 (centres undefined) | 102 | nt | nt | nt | nt | nt | nt | nt
Cc1cc(Cn2ccnc2)c(C)cc1Cn1ccnc1 | 105 | i | i | 2 | 527 | -7 | 45* | -41*
C(=N\n1cnnc1)/c1ccc2ncccc2c1 | 97 | 8* | i | 6 | nt | -7 | 67* | -80*
Cc1cc(OCC(=O)Nc2c(C(C)C)cccc2C(C)C)no1 | 120 | nt | nt | nt | nt | nt | nt | nt
COc1cc(C(C)=O)ccc1OCC(=O)N1CCCC1c1ccc2c(c1)OCCCO2 (centres undefined) | 99 | nt | nt | nt | nt | nt | nt | nt
